Results collected from several papers.
pIC50: −log10 of the molar value.
Effect on: cell growth or viability

| SMILES | cell line | technique | time | measurement | result |
| --- | --- | --- | --- | --- | --- |
| O=C(O)c1ccc2c(c1)nc(Nc1cccc(Cl)c1)c1ccncc12 | HD-MB03 |  |  | pIC50 | 6.30 |
| CCOC(=O)c1sc(=NN=C(C)c2c(O)c3ccccc3oc2=O)[nH]c1C | human Skin fibroblast | MTT | 48 h | pIC50 | < 4.00 |
| CS(=O)(=O)c1ccc(C(=O)Nc2ccc(Cl)c(-c3ccccn3)c2)c(Cl)c1 | HD-MB03 |  | 7 days | pIC50 | < 5.00 |
| CC(C)c1cc(-c2n[nH]c(=O)n2-c2ccc3c(ccn3C)c2)c(O)cc1O | B16-F10 | imaging | 24 h | pIC50 | 6.49 |
| Cn1c(-c2nnc(NC(=O)c3cc4c([nH]c5ccccc54)c(-c4ccccc4)n3)s2)cc2ccccc21 | BT-474 | MTT | 72 h | pIC50 | 4.76 |
| COc1cc(Nc2nccc(-c3cnn4nc(OC)ccc34)n2)cc(C(F)(F)F)c1 | NCI-H1563 | ATP luminescence |  | pIC50 | < 5.52 |
| O=C(Nc1cccc(CO)c1)c1c[nH]c2ccc(Cl)cc12 | SK-N-BE | MTT |  | pIC50 | 4.72 |
| CC(C)C[C@H](NC(=O)[C@H](Cc1ccccc1)NC(=O)c1cnccn1)B(O)O | SK-ES1 | ATP luminescence |  | pIC50 | 8.06 |
| O=c1[nH]cc(S(=O)(=O)Nc2cccc(-c3nnc(-c4cccc(Cl)c4)o3)c2)c(=O)[nH]1 | SK-MES-1 | MTT | 24 h | pIC50 | 4.86 |
| CON(C)C(=O)N1N=C(c2cc(F)ccc2F)S[C@@]1(CCCN)c1ccccc1 | MB002 |  | 7 days | pIC50 | 9.01 |
| CC(=NN=c1scc(C)n1C)c1c(O)c2ccccc2oc1=O | human Skin fibroblast | MTT | 48 h | pIC50 | < 4.00 |
| Nc1nc2[nH]cc(CCc3ccc(C(=O)N[C@@H](CCC(=O)O)C(=O)O)cc3)c2c(=O)[nH]1 | MB002 |  | 7 days | pIC50 | 7.20 |
| COc1cc(-c2nc(C(=O)Nc3nnc(-c4cc5ccccc5n4C)s3)cc3c2[nH]c2ccccc23)cc(OC)c1OC | BT-474 | MTT | 72 h | pIC50 | 5.04 |
| CC(=NN=C1NC(=O)C(C)S1)c1c(O)c2ccccc2oc1=O (stereo not shown) | human Skin fibroblast | MTT | 48 h | pIC50 | < 4.00 |
| COc1ccc(-c2nc(C(=O)Nc3nnc(-c4cc5ccccc5n4C)s3)cc3c2[nH]c2ccccc23)cc1 | BT-474 | MTT | 72 h | pIC50 | 4.85 |
| Oc1ccc(Nc2nc(-c3ccc(Cl)cc3)cs2)cc1 | WM278 | MTS | 48 h | pIC50 | 4.67 |
| CCn1c(C)c(N=Nc2ccccc2)sc1=NN=C(C)c1c(O)c2ccccc2oc1=O | human Skin fibroblast | MTT | 48 h | pIC50 | < 4.00 |
| Cn1c(-c2nnc(NC(=O)c3cc4c([nH]c5ccccc54)c(-c4ccc(F)cc4)n3)s2)cc2ccccc21 | BT-474 | MTT | 72 h | pIC50 | 4.74 |
| COc1cccc2c1C(=O)c1c(O)c3c(c(O)c1C2=O)C[C@@](O)(C(=O)CO)C[C@@H]3O[C@H]1C[C@H](N)[C@H](O)[C@H](C)O1 | BT-474 | MTT | 48 h | IC50 | 0.8 mg/L |

| SMILES | cell line | technique | time | measurement | result |
| --- | --- | --- | --- | --- | --- |
| CCn1c(C)c(N=Nc2ccc(C)cc2)sc1=NN=C(C)c1c(O)c2ccccc2oc1=O | human Skin fibroblast | MTT | 48 h | pIC50 | < 4.00 |
| COc1cccc2c1C(=O)c1c(O)c3c(c(O)c1C2=O)C[C@@](O)(C(=O)CO)C[C@@H]3O[C@H]1C[C@H](N)[C@H](O)[C@H](C)O1 | MB002 |  | 7 days | pIC50 | 7.19 |
| CC[C@]1(O)C[C@@H]2CN(CCc3c([nH]c4ccccc34)[C@@](C(=O)OC)(c3cc4c(cc3OC)N(C)[C@H]3[C@@](O)(C(=O)OC)[C@H](OC(C)=O)[C@]5(CC)C=CCN6CC[C@]43[C@@H]65)C2)C1 | KB 3-1 | MTT |  | pIC50 | 7.28 |
| CC1(C)[C@@H](O)CC[C@]2(C)[C@H]3C(=O)C=C4[C@@H]5C[C@@](C)(C(=O)O)CC[C@]5(C)CC[C@@]4(C)[C@]3(C)CC[C@@H]12 | human Skin fibroblast | MTT | 48 h | pIC50 | 4.32 |
| O=C(Nc1nnc(-c2cc3ccccc3[nH]2)s1)c1cc2c([nH]c3ccccc32)c(-c2ccc(F)cc2)n1 | BT-474 | MTT | 72 h | pIC50 | 5.04 |
| CC[C@H](C)[C@@H]([C@@H](CC(=O)N1CCC[C@H]1[C@H](OC)[C@@H](C)C(=O)N[C@@H](Cc1ccccc1)C(=O)O)OC)N(C)C(=O)[C@@H](NC(=O)[C@@H](NC)C(C)C)C(C)C | M21 | MTT | 72 h | pIC50 | < 6.00 |
| CN(C)c1ccc2cc(C(=O)N[C@@H](CCCNC(=N)CCl)C(=O)NCc3ccccc3)ccc2c1 | S-180 |  | 48 h | pIC50 | 5.08 |
| CCn1c(=O)c(-c2ccc(-c3cncs3)cc2Cl)cc2cnc(Nc3ccc(N4CCN(C)CC4)cc3)nc21 | CFPAC-1 | MTT | 24 h | pIC50 | 5.16 |
| COc1cccc(OCCCN)c1-c1cc(Nc2cnc(C#N)cn2)n[nH]1 | MB002 |  | 7 days | pIC50 | 7.58 |
| CCN1C(=O)C(C)SC1=NN=C(C)c1c(O)c2ccccc2oc1=O (stereo not shown) | human Skin fibroblast | MTT | 48 h | pIC50 | < 4.00 |
| CCc1cc2c(cc1N1CCC(N3CCOCC3)CC1)C(C)(C)c1[nH]c3cc(C#N)ccc3c1C2=O | MB002 |  | 7 days | pIC50 | 6.40 |
| O=C(N/N=C/c1c(O)ccc2ccccc12)c1cc(-c2ccc3ccccc3c2)n[nH]1 | WM278 | MTS | 72 h | pIC50 | 5.21 |
| CCN1CCN(Cc2ccc(Nc3ncc(F)c(-c4cc(F)c5nc(C)n(C(C)C)c5c4)n3)nc2)CC1 | MB002 |  | 7 days | pIC50 | 7.14 |
| CCOC(=O)c1sc(=NN=C(C)c2c(O)c3ccccc3oc2=O)n(CC)c1C | human Skin fibroblast | MTT | 48 h | pIC50 | < 4.00 |
| Cc1ccc2[nH]c(=O)c3cc(C(=O)NCCCN(C)Cc4ccccc4)sc3c2c1 | CFPAC-1 | MTT | 24 h | pIC50 | 4.77 |
| COc1cccc2c1C(=O)c1c(O)c3c(c(O)c1C2=O)C[C@@](O)(C(=O)CO)C[C@@H]3O[C@H]1C[C@H](N)[C@H](O)[C@H](C)O1 | U373 MG | SRB |  | pIC50 | 6.06 |
| COc1ccc(-c2nc(C(=O)Nc3nnc(-c4cc5ccccc5[nH]4)s3)cc3c2[nH]c2ccccc23)cc1 | BT-474 | MTT | 72 h | pIC50 | 5.39 |
| CC(=NN=c1sc(N=Nc2ccc(C)cc2)c(C)n1C)c1c(O)c2ccccc2oc1=O | human Skin fibroblast | MTT | 48 h | pIC50 | < 4.00 |
